Here are results for 19 molecules from ChEMBL document CHEMBL1130176, “Selective inhibitors of cyclic AMP-specific phosphodiesterase: heterocycle-condensed purines” (J Med Chem, 1997).

The target of one assay is Phosphodiesterase 4 (Homo sapiens, UniProt P27815+Q08499+Q07343+Q08493). Description: Inhibitory activity against Phosphodiesterase 4 from cerebral cortex.
In another assay the target is Phosphodiesterase 1 (Homo sapiens, UniProt P54750+Q01064+Q14123). Description: Inhibitory activity against PDE1 from cerebral cortex. In kind it is tissue-based. Put shortly:
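PDE I (Ca2+/calmodulin-stimulated, cerebral cortex) and PDE III (cGMP-inhibited, heart) isolated by the Reeves method. […] IC50 fitted by nonlinear least squares. Final DMSO below 0.5%.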

For the next assay, the target named is Phosphodiesterase 3 (Homo sapiens, UniProt Q14432+Q13370). Description: Inhibitory activity against Phosphodiesterase 3 from heart. The class given is protein assay. Put shortly: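 PDE I (Ca2+/calmodulin-stimulated, cerebral cortex) and PDE III (cGMP-inhibited, heart) isolated by the Reeves method. IC50 fitted by nonlinear least squares. Final DMSO below 0.5%.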

The species entered for assay [1] is Cavia porcellus. Kind of assay: Compound was tested in vitro for positive chronotropic action. The class given is functional. Put shortly: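 Isolated right atrium from male Hartley guinea pig (300–500 g) in Krebs–Henseleit, 95% O2–5% CO2, 25 °C, 0.5 g tension. Cumulative compound concentrations, at least five spanning the EC20. Beating rate recorded by cardiotachometer triggered by isometric contraction. Value is the concentration raising the unstimulated rate by 20% (EC20). DMSO below 0.5% final.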

The species entered for assay [2] is Cavia porcellus. Description: Tested in vitro for tracheal relaxation. In kind it is functional. The note with it: Trachea. Put shortly:
(§1)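 Tracheal ring-chains from male Hartley guinea pigs (300–500 g), 37 °C Krebs–Henseleit pH 7.4, 95% O2–5% CO2, 0.5 g tension, isometric recording. After full relaxation with 1.0 μM isoprenaline and washout, spontaneous tone redeveloped. Cumulative compound concentrations then given, at least five spanning the EC50.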

Assay [3] concerns Suncus murinus. Kind of assay: Emetic effect in shrews at 10 mg/kg peroral dose, 3 of 3 animals affected. The class given is functional. The note with it: route oral.
The subject of assay [4] is Suncus murinus. Kind of assay: (§2) Emetic effect in shrews at 30 mg/kg peroral dose, 0 of 3 animals affected. The class given is functional. The note with it: route oral.
The subject of assay [5] is Suncus murinus. The description is as §2. In kind it is functional. Particulars: route oral. This is another data set of the same source.
Assay [6] concerns Suncus murinus. Description: Emetic effect in shrews at 100 mg/kg peroral dose, 0 of 3 animals affected. In kind it is functional. The note with it: route oral.
Assay [7] is filed under the species Cavia porcellus. Description: In vitro positive chronotropic effect. The class given is functional. Put shortly: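 Isolated right atrium from male Hartley guinea pigs (300–500 g) in Krebs–Henseleit, 25 °C, 95% O2–5% CO2, 0.5 g tension. Cumulative compound concentrations; beating rate recorded by cardiotachometer triggered by isometric contraction. EC20 is the concentration raising unstimulated rate by 20%, from over five concentrations. DMSO below 0.5% final.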

The species named for assay [8] is Cavia porcellus. Description: Negative inotropic response to adenosine in guinea pig left atrium. In kind it is functional. The note with it: Cardiac atrium, read-out: pA2 (converted).
Assay [9] deals with Suncus murinus. Kind of assay: Emetic effect in shrews at 30 mg/kg peroral dose, 3 of 3 animals affected. The class given is functional. Particulars: route oral.
The species entered for assay [10] is Cavia porcellus. Kind of assay: In vitro guinea pig tracheal relaxation. The class given is functional. Particulars: Trachea. The method, boiled down:
as §1

In general, IC50 refers to the midpoint of a concentration-inhibition curve. Low readings indicate greater potency in that assay, high ones weaker potency in that assay. What is called EC20 is the concentration at which the effect reaches the 20% level. Higher therefore signals weaker potency. One may read the EC50 as the concentration needed to bring the measured effect to its halfway point. Read a low EC50 as an effect from little substance.

`CCCN1C(=O)N2CCCCN=C2c2ncn(CCC)c21`: the half-maximal inhibitory concentration (IC50) is 13 µM against Phosphodiesterase 4, > 100 µM at Phosphodiesterase 1 and > 100 µM on Phosphodiesterase 3. Besides, in the assay filed under Cavia porcellus [1], the 20% effect concentration (EC20) was > 100 µM. In the assay filed under Cavia porcellus [2], this molecule displayed an EC50 of 2.5 µM.
Regarding `CCCN1C(=O)N2CCCCN=C2c2[nH]cnc21`, the half-inhibitory concentration (IC50) at Phosphodiesterase 4, against Phosphodiesterase 1 and against Phosphodiesterase 3 was > 100 µM throughout. Also, the EC20 in the assay filed under Cavia porcellus [1] was > 100 µM. The molecule further registered a concentration for a half-maximal effect (EC50) in the assay filed under Cavia porcellus [2] of 53 µM.
`COc1ccc(C2CNC(=O)C2)cc1OC1CCCC1` (stereo unspecified) [ROLIPRAM] had an Emesis in the assay on Suncus murinus [3] of 3.
Turning to `CCCN1C(=O)N2CCN=C2c2[nH]cnc21`, the IC50 against Phosphodiesterase 4, at Phosphodiesterase 1 and against Phosphodiesterase 3 was > 100 µM in each case. For the same molecule, the EC20 in the assay listed under Cavia porcellus [1] was > 100 µM. The response in the assay filed under Cavia porcellus [2] was half-maximal at 31 µM (EC50).
In the case of `Nc1cc(-c2ccncc2)c[nH]c1=O` [INAMRINONE], the half-inhibitory concentration (IC50) against Phosphodiesterase 1 is > 300 µM. Moreover, in the assay listed under Cavia porcellus [1], the concentration for an effect of 20% (EC20) was 62 µM. In addition, the EC50 in the assay listed under Cavia porcellus [2] was 7.4 µM.
In the case of `CCCN1C(=O)N2CCCN=C2c2ncn(CCC)c21`, the IC50 at Phosphodiesterase 4 is 4.7 µM; against Phosphodiesterase 1 it was > 100 µM; at Phosphodiesterase 3, > 100 µM. Besides, the concentration for an effect of 20% (EC20) in the assay listed under Cavia porcellus [1] is > 100 µM. The molecule also displayed a concentration giving a half-maximal response (EC50) in the assay listed under Cavia porcellus [2] of 2.1 µM.
Turning to `CCCN1C(=O)N2CCCN=C2c2[nH]cnc21`, the concentration for half-maximal inhibition (IC50) on Phosphodiesterase 4, at Phosphodiesterase 1 and on Phosphodiesterase 3 was > 100 µM in each case. In addition, the EC20 in the assay filed under Cavia porcellus [1] is > 100 µM. In addition, the EC50 in the assay filed under Cavia porcellus [2] is 22 µM.
In the case of `CCCN1C(=O)N2CCN=C2c2ncn(CCC)c21`, the IC50 is 1.6 µM against Phosphodiesterase 4, > 100 µM at Phosphodiesterase 1 and > 100 µM at Phosphodiesterase 3. The Emesis in the assay on Suncus murinus [4], with Suncus murinus [5] and in the assay with Suncus murinus [6] was 0 throughout. Also, in the assay filed under Cavia porcellus [1], the EC20 is > 100 µM. The same molecule had an EC50 in the assay filed under Cavia porcellus [2] of 1 µM.
For the molecule `CCCN1C(=O)N2CCCN=C2c2c1ncn2CCC`, the IC50 against Phosphodiesterase 4 is 49 µM; against Phosphodiesterase 1, > 100 µM; against Phosphodiesterase 3 it was > 100 µM. Also, the EC20 in the assay filed under Cavia porcellus [1] was > 100 µM. The molecule also returned a half-maximal effective concentration (EC50) in the assay listed under Cavia porcellus [2] of 8.2 µM.
For `Cn1c(=O)c2nc[nH]c2n(C)c1=O.O` [THEOPHYLLINE], the EC20 in the assay listed under Cavia porcellus [7] is 88 µM. In addition, in the assay filed under Cavia porcellus [8], the Kb is 29.5 µM. The molecule further registered a concentration for half-maximal inhibition (IC50) against Phosphodiesterase 1 of 356 µM.
`CCCn1c(=O)n2ccnc2c2[nH]cnc21`: the IC50 against Phosphodiesterase 4 was 3.1 µM; against Phosphodiesterase 1, > 100 µM; against Phosphodiesterase 3, > 100 µM. The same molecule displayed a concentration for an effect of 20% (EC20) in the assay filed under Cavia porcellus [1] of 90 µM. Besides, the EC50 in the assay filed under Cavia porcellus [2] was found to be 1.6 µM.
Regarding `CCCn1cnc2c1n(CCC)c(=O)n1ccnc21`, the IC50 is 1.4 µM against Phosphodiesterase 4, 40 µM against Phosphodiesterase 1 and > 100 µM at Phosphodiesterase 3. Further, in the assay with Suncus murinus [3], the Emesis was found to be 3. In addition, the EC20 in the assay filed under Cavia porcellus [1] turned out to be 19 µM. The molecule further displayed a concentration giving a half-maximal response (EC50) in the assay listed under Cavia porcellus [2] of 0.5 µM.
With `CCCn1cnc2c1c1nnnn1c(=O)n2CCC`, the IC50 was 18 µM on Phosphodiesterase 4, > 100 µM against Phosphodiesterase 1 and > 100 µM against Phosphodiesterase 3. For the same molecule, the concentration for an effect of 20% (EC20) in the assay filed under Cavia porcellus [1] was > 100 µM. The molecule further showed an EC50 in the assay filed under Cavia porcellus [2] of 51 µM.
In the assay on Suncus murinus [9], `CCCCn1c(=O)c2c(ncn2CC(C)=O)n(CCCC)c1=O` [DENBUFYLLINE] had an Emesis of 3.
For `CCCn1cnc2c1c1nccn1c(=O)n2CCC`, the IC50 on Phosphodiesterase 4 is 1.9 µM; against Phosphodiesterase 1 it was 14 µM; on Phosphodiesterase 3, > 100 µM. The molecule also had a 20% effect concentration (EC20) in the assay filed under Cavia porcellus [1] of 84 µM. Also, the EC50 in the assay filed under Cavia porcellus [2] is 0.7 µM.
As for `CCCCOc1cc(CC2CNC(=O)N2)ccc1OC` (stereo unspecified) [RO-201724], the concentration for an effect of 20% (EC20) in the assay listed under Cavia porcellus [7] was > 100 µM. Also, the IC50 against Phosphodiesterase 1 and against Phosphodiesterase 3 was > 300 µM each time. Also, the EC50 in the assay listed under Cavia porcellus [10] is 0.12 µM.
In the case of `CCCn1c(=O)n2nnnc2c2[nH]cnc21`, the IC50 against Phosphodiesterase 4, against Phosphodiesterase 1 and at Phosphodiesterase 3 was > 100 µM throughout. For the same molecule, the EC20 in the assay listed under Cavia porcellus [1] is > 100 µM. Moreover, the 50% effective concentration (EC50) in the assay filed under Cavia porcellus [2] is > 100 µM.
In the case of `CCCn1cnc2c1n(CCC)c(=O)n1nnnc21`, the IC50 against Phosphodiesterase 4 was 39 µM; on Phosphodiesterase 1, > 100 µM; on Phosphodiesterase 3 it was > 100 µM. For the same molecule, the EC20 in the assay listed under Cavia porcellus [1] is > 100 µM. The molecule also yielded an EC50 in the assay listed under Cavia porcellus [2] of 68 µM.
On to `CCCN1C(=O)N2CCN=C2c2c1ncn2CCC`, for which the IC50 against Phosphodiesterase 4 is 5.1 µM; on Phosphodiesterase 1 it was > 100 µM; at Phosphodiesterase 3, > 100 µM. The EC20 in the assay filed under Cavia porcellus [1] is > 100 µM. In addition, in the assay listed under Cavia porcellus [2], the EC50 worked out at 2.5 µM.
